Assay results reported in ChEMBL document CHEMBL1156966, “A new cytotoxic tambjamine alkaloid from the Azorean nudibranch Tambja ceutae” (Bioorg Med Chem Lett, 2010).

How the values were obtained:
Caco-2 = test: Cytotoxicity against human Caco-2 cells after 48 hrs by MTT assay; assay type: functional, cell-based; conditions: Caco-2, 48 h
How it was run: (§1)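 Cells exposed 48 h to a range of concentrations, then counted. Viability and proliferation read by MTT, which measures mitochondrial dehydrogenase activity.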

C6 = test: Cytotoxicity against rat C6 cells after 48 hrs by MTT assay; assay type: functional, cell-based; conditions: C6, 48 h; how it was run: as §1
H9c2 = test: Cytotoxicity against rat H9c2 cells after 48 hrs by MTT assay; assay type: cell-based; conditions: H9c2, 48 h; how it was run: as §1
3T3-L1 = test: Cytotoxicity against mouse 3T3L1 cells after 48 hrs by MTT assay; assay type: cell-based; conditions: 3T3-L1, 48 h; how it was run: as §1
HeLa = test: Cytotoxicity against human HeLa cells after 48 hrs by MTT assay; assay type: functional, cell-based; how it was run: as §1

Compound	IC50 (Caco-2) [µM]	IC50 (C6) [µM]	IC50 (H9c2) [µM]	IC50 (3T3-L1) [µM]	IC50 (HeLa) [µM]
COC1=CC(c2ccc[nH]2)=N/C1=C/c1[nH]c(-c2ccc[nH]2)cc1OC	91	7	107	24	70
COC1=CC(c2ccc[nH]2)=N/C1=C\NCCC(C)C [TAMBJAMINE K]	0.0035	14	2.7	19	14.6
